The whole screen tested about 130,000 compounds, of which about 1,000 (0.77%) were called active. Roughly 1% stayed inconclusive and do not appear here.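 The calls were made as follows: active = activation at 2 µM above a set limit, confirmed on inspection of the cell images; inconclusive = above the set limit but not confirmed on image inspection; inactive = the rest.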 Only a selection was taken, and actives are over-represented in it overall.
experiment: activators of insulin promoter-driven GFP, primary screen, imaging, TRM-6 cells, eGFP reporter, cell count (AID 1296); conditions: at 2 µM; activation: stronger effect = higher value, plate-scaled: unstimulated 0, stimulated control 100; normalized cell count: measured here: cell count (toxicity);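 as to activation: share of cells whose green reporter signal exceeds an intensity cutoff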;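 as to normalized cell count: cells counted after 48 h compound exposure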
Procedure, shortened: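 Test system: human fetal islet-derived TRM-6 cells with tamoxifen-inducible insulin promoter–eGFP reporter; schedule: overnight tamoxifen, then two-day compound incubation at 37 °C; measured by: high-content imaging of fixed cells with Hoechst nuclear stain; evaluation: percent cells above green-intensity threshold, converted to percent activation versus plate controls; control set: stimulated and unstimulated wells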

Row | SMILES | activation | normalized cell count [%]
1 | Cc1cc(C)cc(NC(=O)c2cccc(NC(=O)C3C4CC5OC(=O)C3C5C4)c2)c1 (centres undefined) | 76.7% (active) | 85.6
2 | Cc1cc(NC(=O)COC(=O)COc2ccc(Cl)cc2C)c([N+](=O)[O-])cc1C | 0% (inactive) | 143
3 | O=C(CSc1ncnc2scc(-c3ccccc3)c12)NCc1ccc2c(c1)OCO2 | 0% (inactive) | 109
4 | CC(C)(C)NC(=O)CN(C(=O)c1ccc(Cl)nc1)c1cccc2ccccc12 | 108% (inactive) | 93
5 | CCCOCC(O)CC(CC)C(=O)NNC(=S)Nc1ccccc1 (centres undefined) | 0% (inactive) | 106
6 | N#CCC(=O)NC(=O)NCC1CC1 | 9.09% (inactive) | 118
7 | O=S(=O)(c1cccs1)N1CCc2ccccc2C1 | -90.9% (inactive) | 90.9
8 | Cc1nn(Cc2ccc(C(=O)N3N=C(C(F)F)CC3(O)C(F)F)cc2)c(C)c1[N+](=O)[O-] (centres undefined) | 4.44% (inactive) | 126
9 | CC(CNC(=O)c1ccc(N)cc1)NC(=O)c1ccc(N)cc1 (centres undefined) | 2.33% (inactive) | 108
10 | Cc1ccc(/C=N/NC(=O)Cn2ccc(C(F)(F)F)n2)o1 | 8.33% (inactive) | 128
11 | Cc1cccc2cc(CN(Cc3cccs3)C(=S)NCc3ccco3)c(=O)[nH]c12 | -7.94% (inactive) | 94.8
12 | Cc1cc(C(=O)OCC(=O)Nc2nnc(C(C)C)s2)c2ccccc2n1 | 0% (inactive) | 93.8
13 | O=C(NCc1ccco1)c1nn2cccnc2c1Cl | 0% (inactive) | 126
14 | CCOC(=O)NN1C(=O)c2ccccc2NC1c1ccccc1O (centres undefined) | 2.78% (inactive) | 107
15 | COc1ccc(CC(=O)Nc2ccc(-c3nnc(-c4ccccc4)o3)cc2)cc1 | 6.45% (inactive) | 115
16 | O=C(COc1ccccc1)N1CCc2ccccc2C1 | 3.45% (inactive) | 131
17 | Nc1ccc(-n2nncc2-c2ccco2)cc1 | 406% (active) | 53.5
18 | CCCC(=O)C1CCN(Cc2ccccc2)CC1 | 0% (inactive) | 122
19 | CCCC(=O)Nc1ccc(C(=O)NCCCn2ccnc2)cc1 | 456% (active) | 48.4

Row | SMILES | activation | normalized cell count [%]
20 | COc1cc(NC(=O)CSc2nnc3ccc(-c4ccncc4)nn23)cc(OC)c1 | -5.26% (inactive) | 108
21 | CCN(CCO)C(=S)Nc1cc(C(=O)OC)ccc1C(=O)OC | 3.45% (inactive) | 127
22 | CCCc1nc2c([nH]1)C(c1cccnc1)C(C#N)=C(N)O2 (centres undefined) | -6.67% (inactive) | 147
23 | Cc1ccc(OC(=O)c2cc3ccccc3o2)cc1 | 79.3% (active) | 174
24 | COC(=O)CSc1nc(C)c2ccc(OC)cc2n1 | 438% (active) | 69.4
25 | Cc1nc2scc(-c3cccs3)c2c(=O)n1N | -9.8% (inactive) | 105
26 | CCC(=O)/C(=C(/O)c1ccccc1)c1nc2ccccc2[nH]1 | 0% (inactive) | 134
27 | NC(=O)c1ccc(CN2CCC(Cc3ccccc3)CC2)cc1 | 347% (active) | 40.1
28 | C=CCc1cccc2cc(C(=O)OCC)c(=O)oc12 | 7.14% (inactive) | 70.6
29 | COc1cc(NS(=O)(=O)c2ccc(N=Cc3c(C)[nH]n(-c4ccccc4)c3=O)cc2)nc(OC)n1 | 3.7% (inactive) | 98.8
30 | C=CCn1c(CCc2ccc(OC(C)C)cc2)n[nH]c1=S | 0% (inactive) | 117
31 | CCc1ccc(NC(=O)Nc2ccncc2)cc1 | 268% (active) | 67.1
32 | O=C(NNc1ncnc2c1cnn2-c1ccccc1)c1ccco1 | 500% (active) | 142
33 | COc1ccc(N2CCN(C(=O)COc3ccc4c(C)cc(=O)oc4c3)CC2)cc1 | -8.33% (inactive) | 132
34 | N#C/C(=C/c1ccc(N2CCOCC2)o1)C(=O)N1CCOCC1 | 7.69% (inactive) | 59.4
35 | COC(=O)Nc1sc2nc(C)cc(C)c2c1-n1cccc1 | -3.7% (inactive) | 74.8
36 | Cn1nc(-c2ccccc2)c(-c2nc(-c3ccc(Cl)cc3)no2)c1Cl | 471% (active) | 71.1
37 | COc1ccc(S(=O)(=O)N2CCC(C(=O)N3CCc4ccccc4C3)CC2)cc1OC | 8.7% (inactive) | 157
38 | COC(=O)c1ccc(NC(=O)CSc2nnc(CNc3ccc(OC)cc3)n2C)cc1 | 0% (inactive) | 125

Row | SMILES | activation | normalized cell count [%]
39 | Cc1ccnc(NC(=O)Cn2ccc([N+](=O)[O-])n2)c1 | 5.71% (inactive) | 124
40 | Clc1ccc(-c2nnc(-c3ccccc3)nc2N2CCSCC2)cc1 | -5.41% (inactive) | 97.6
41 | CS(=O)(=O)N(Cc1ccccc1)c1ccc(C(=O)NN=C2CCCCCC2)cc1 | -6.9% (inactive) | 150
42 | Cc1nc2ccc(C(=O)N3CCSCC3)cc2s1 | 6.06% (inactive) | 60.2
43 | COCCCNCCOCCOc1ccc(Cl)cc1Br | 6.67% (inactive) | 166
44 | COc1cc(/C=N/NC(=O)c2cc(C)n(-c3ccc(F)cc3)c2C)cc(OC)c1O | 129% (inactive) | 121
45 | Cc1ccc(O)c(-c2cc(C(=O)NCc3ccccc3)[nH]n2)c1 | -7.14% (inactive) | 81.6
46 | O=C(CCCN1C(=O)/C(=C/c2ccco2)SC1=S)Nc1ccccc1 | 0% (inactive) | 158
47 | Cc1nn(-c2ccccn2)c2c1C(c1ccncc1)C1=C(CC(C)(C)CC1=O)N2 (centres undefined) | -6.9% (inactive) | 120
48 | O=C(CCc1[nH]c2ccccc2c1Sc1ccccc1)N(CCO)CCO | -6.9% (inactive) | 121
49 | O=C(O)COc1ccc(/C=N/O)cc1Br | 8.33% (inactive) | 101
50 | COc1cc(/C=C/C(=O)OCC(=O)Nc2cccc(Oc3ccccc3)c2)ccc1O | 3.57% (inactive) | 105
51 | CN(c1ccccc1)c1ccc(/C=c2\s/c(=C(/C#N)C(=O)C(C)(C)C)n(Cc3ccco3)c2=O)cc1 | 178% (active) | 74.1
52 | O=C(CN(c1ccccc1)S(=O)(=O)c1ccc(Cl)cc1)Nc1ccccc1C(=O)N1CCCC1 | 93.5% (active) | 74.8
53 | Cn1nccc1CNC(=O)c1ccnn1C | 7.69% (inactive) | 127
54 | COc1ccc(-n2nc3c(c2NC(=O)c2ccc(N4C(=O)CCC4=O)cc2)CSC3)cc1 | -5.88% (inactive) | 73.5
55 | Cc1ccc(-n2ncc3c(Nc4cccc(C(=O)O)c4)ncnc32)cc1 | 6.67% (inactive) | 45
56 | CN=C1S/C(=C\c2ccc(Sc3ccc(Cl)cc3)o2)C(=O)N1C | -2.7% (inactive) | 43.5
57 | CC(C)C[C@@H](N)c1nnc(SCC(=O)c2ccc(Cl)cc2)o1 | 533% (active) | 62.6

Reference: PubChem BioAssay AID1296 (Columbia University Molecular Screening Center, 2008)
